One may read the Kd as the free concentration of one partner at which half of the binding sites on the other are occupied at equilibrium, for simple one-to-one binding. High values mean lower affinity, low ones higher affinity. The term half-life denotes how long it takes for the measured level to halve. A higher half-life goes with slow decline.

Numbered stars: 1 amine (or outer) side, 2 acyl side, 3 side chain; on linkers, the order of the positions; unused ones are H or OH. Square brackets hold non-standard residues; d marks the D form. Peptide text beside a SMILES is read from it. * marks the point of attachment. Acetyl(2-naphthyloxy) = O=C(COc1ccc2ccccc2c1)*; Alaninol(O-CO) = C[C@@H](COC(=O)[*:2])N[*:1]; NH(1-Adamantyl) = C1C2CC3CC1CC(N*)(C2)C3; X1 = O=C(OC[C@@H]1CCCN1[*:1])[*:2]; X2 = S=C(NC1CC1)OC[C@@H]1CCCN1*; X3 = O=C(COc1cccc2cccnc12)*; NHcHex = C1CCC(N*)CC1; NHcPent = C1CCC(N*)C1; NHtBu = CC(C)(C)N*

This passage reports Kd and half-life results from ChEMBL document CHEMBL1146220, “Rational optimization of the binding affinity of CD4 targeting peptidomimetics with potential anti HIV activity” (J Med Chem, 2007).

The target in series [1] is T-cell surface glycoprotein CD4 (Homo sapiens, UniProt P01730). The series is described as follows: Binding affinity to CD4 by SPR assay. Put shortly: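 Test ligands passed over the CD4 SPR surface at a series of concentrations, recording the concentration-dependent maximum response units (RU). Surface regenerated between runs with short pulses of 100 mM H3PO4. Only the lower concentrations (generally up to 50 µM) fitting a one-site binding model were used. KD was taken as the concentration at RUmax/2.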
(In general: In SPR one partner is held on a chip, and binding of the other changes the refractive index at the surface.)

Series [2] in a line: Half life by pronase digestion assay. Particulars: pronase (protease digestion). The series is classed as ADME. Summed up: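 Pronase digestion was run at 37 °C. Aliquots were taken at 5, 10, 15, 20 and 30 min and quenched with 1 M acetic acid. Hydrolysis products were identified as M+H+/Na+/K+ ions, and t1/2 was derived from the disappearance time course.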

Molecule `CC(C)[C@H](NC(=O)[C@H](CCCCN)NC(=O)COc1cccc2cccnc12)C(=O)NCC(=O)N[C@H](C(=O)N[C@@H](C)COC(=O)NC(C)(C)C)[C@@H](C)O` (X3-KVGT[Alaninol(O-CO)]-NHtBu) displayed a dissociation constant (Kd) in series [1] of 13 µM.
The same measure, in the same setting: in the case of `CC(C)[C@H](NC(=O)[C@H](CCCCN)NC(=O)COc1cccc2cccnc12)C(=O)NCC(=O)N[C@H](C(=O)N1CCC[C@H]1COC(=O)NC(C)(C)C)[C@@H](C)O` (X3-KVGT[X1]-NHtBu) it was 26 µM.
The same measure, in the same setting: in the case of `CC(C)[C@H](NC(=O)[C@H](CCCCN)NC(=O)COc1ccc2ccccc2c1)C(=O)NCC(=O)N[C@H](C(=O)N[C@@H](C)COC(=O)NC(C)(C)C)C(C)O` (single isomer, unassigned) it was 20 µM; in that of `CC(C)[C@H](NC(=O)[C@H](CCCCN)NC(=O)COc1ccc2ccccc2c1)C(=O)NCC(=O)N[C@H](C(=O)N1CCC[C@H]1COC(=S)NC1CC1)[C@@H](C)O` ({Acetyl(2-naphthyloxy)}-KVGT-X2), 27 µM.
For the molecule `CC(C)[C@H](NC(=O)[C@H](CCCCN)NC(=O)COc1ccc2ccccc2c1)C(=O)NCC(=O)N[C@H](C(=O)N[C@@H](C)COC(=O)NC1CCCC1)[C@@H](C)O` ({Acetyl(2-naphthyloxy)}-KVGT[Alaninol(O-CO)]-NHcPent), binding in series [1] was characterised by a dissociation constant (Kd) of 62 µM.
Same read-out and setting: with `CC(C)[C@H](NC(=O)[C@H](CCCCN)NC(=O)COc1ccc2ccccc2c1)C(=O)NCC(=O)N[C@H](C(=O)N[C@@H](C)COC(=O)NC12CC3CC(CC(C3)C1)C2)[C@@H](C)O` ({Acetyl(2-naphthyloxy)}-KVGT[Alaninol(O-CO)]-{NH(1-Adamantyl)}) the figure was 80 µM.
Turning to `CC(C)[C@H](NC(=O)[C@H](CCCCN)NC(=O)COc1ccc2ccccc2c1)C(=O)NCC(=O)N[C@H](C(=O)N1CCC[C@H]1COC(=O)NC1CCCCC1)[C@@H](C)O` ({Acetyl(2-naphthyloxy)}-KVGT[X1]-NHcHex), in series [2], the half-life worked out at 27.3 min. For the same molecule, binding in series [1] was put at a Kd of 35 µM.
In series [1], `CC(C)[C@H](NC(=O)[C@H](CCCCN)NC(=O)COc1ccc2ccccc2c1)C(=O)NCC(=O)N[C@H](C(=O)N1CCC[C@H]1COC(=O)NC1CCCC1)[C@@H](C)O` ({Acetyl(2-naphthyloxy)}-KVGT[X1]-NHcPent) came in with a dissociation constant Kd of 16 µM.
On the same count and under the same terms, with `CC(C)[C@H](NC(=O)[C@H](CCCCN)NC(=O)COc1ccc2ccccc2c1)C(=O)NCC(=O)N[C@H](C(=O)N1CCC[C@H]1COC(=O)NC(C)(C)C)[C@@H](C)O` ({Acetyl(2-naphthyloxy)}-KVGT[X1]-NHtBu) the figure was 6 µM.
Turning to `CCOC(=O)CNC(=O)OC[C@@H]1CCCN1C(=O)[C@@H](NC(=O)CNC(=O)[C@@H](NC(=O)[C@H](CCCCN)NC(=O)COc1ccc2ccccc2c1)C(C)C)[C@@H](C)O` ({Acetyl(2-naphthyloxy)}-KVGT[X1]G-OEt), the half-life in series [2] stood at 23 min. Besides, in series [1], the affinity, expressed as Kd, was 26 µM.
In the same order, the values of H-NMWQKVGTPL-OH are 6 min and 6000 µM.
